Key:
[1] = test system: patients with advanced cancer; experiment: Phase I dose-escalation safety and tolerability; assay type: in vivo, human
Method in brief: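 Single-center oral once-daily escalation. Part A used 3+3 cohorts starting at 1/12th of the allometrically scaled rat LOAEL. Part B used single-patient cohorts, expanded to 3+3 after ≥Grade 2 drug-related toxicity in cycle 1. AEs were graded by NCI CTCAE v3. DLT was a treatment-related Grade ≥3 nonhematologic or Grade ≥4 hematologic cycle-1 AE. MTD was the next lower dose after ≥2 DLTs in a cohort.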

[2] = Phase I plasma pharmacokinetics of ENMD-1198 in cancer patients
[3] = single oral dose 425 mg/m^2/day, n=5

Which results are given for COc1cc2c(cc1C(N)=O)CC[C@@H]1[C@@H]2CC[C@]2(C)C=CC[C@@H]12 [ENMD-1198, 2-methoxyestra-1,3,5(10)16-tetraene-3-carboxamide]?
Drug-related Grade 3/4 toxicities ([1]; 5–425 mg/m^2/d dose range): No drug-related Grade 3/4 toxicities; Recommended phase II dose (RP2D) ([1]; oral once daily): 425 mg/m^2/d; Maximum tolerated dose (MTD) ([1]; oral once daily, cancer patients): 425 mg/m^2/day; Life-threatening AEs or treatment-related deaths ([1]; whole study): No life-threatening AEs or treatment-related deaths; Accumulation after multiple doses ([2]; human, in vivo): 3 fold; Dose proportionality of plasma exposures ([2]; human, in vivo): increased proportionally with dose; Mean terminal half-life ([2]; human, in vivo): 15 h; Tmax ([2]; human, in vivo, po): 1 to 2 h; AUC0–24hr ([2]; human, in vivo, po, 5 mg/m2): 312.35 ± 175.38 ng·h/mL; Cmax ([2]; human, in vivo, po, 5 mg/m2): 68.75 ± 48.50 ng/mL; Half-life ([2]; human, in vivo, po, 5 mg/m2): 12.16 ± 4.22 h; Tmax ([2]; human, in vivo, po, 5 mg/m2): 1.25 ± 0.50 h; AUC0–24hr ([2]; human, in vivo, po, 10 mg/m2): 1073.83 ± 156.28 ng·h/mL; Cmax ([2]; human, in vivo, po, 10 mg/m2): 141.20 ± 28.47 ng/mL; Half-life ([2]; human, in vivo, po, 10 mg/m2): 10.57 ± 4.42 h; Tmax ([2]; human, in vivo, po, 10 mg/m2): 1.67 ± 0.58 h; AUC0–24hr ([2]; human, in vivo, po, 20 mg/m2): 2138.07 ± 384.60 ng·h/mL; Cmax ([2]; human, in vivo, po, 20 mg/m2): 418.66 ± 72.53 ng/mL; Half-life ([2]; human, in vivo, po, 20 mg/m2): 11.03 ± 1.85 h; Tmax ([2]; human, in vivo, po, 20 mg/m2): 1.33 ± 0.58 h; AUC0–24hr ([2]; human, in vivo, po, 30 mg/m2): 3914.43 ± 1336.73 ng·h/mL; Cmax ([2]; human, in vivo, po, 30 mg/m2): 677.80 ± 125.78 ng/mL; Half-life ([2]; human, in vivo, po, 30 mg/m2): 19.45 ± 7.66 h; Tmax ([2]; human, in vivo, po, 30 mg/m2): 1.00 ± 0.00 h; AUC0–24hr ([2]; human, in vivo, po, 40 mg/m2): 3616.23 ± 1880.32 ng·h/mL; Cmax ([2]; human, in vivo, po, 40 mg/m2): 675.83 ± 280.76 ng/mL; Half-life ([2]; human, in vivo, po, 40 mg/m2): 8.98 ± 4.22 h; Tmax ([2]; human, in vivo, po, 40 mg/m2): 1.33 ± 0.58 h; AUC0–24hr ([2]; human, in vivo, po, 60 mg/m2): 4901.00 ng·h/mL; Cmax ([2]; human, in vivo, po, 60 mg/m2): 1032.20 ng/mL; Half-life ([2]; human, in vivo, po, 60 mg/m2): 11.82 h; Tmax ([2]; human, in vivo, po, 60 mg/m2): 1.00 h; AUC0–24hr ([2]; human, in vivo, po, 120 mg/m2): 10387.00 ng·h/mL; Cmax ([2]; human, in vivo, po, 120 mg/m2): 1823.10 ng/mL; Half-life ([2]; human, in vivo, po, 120 mg/m2): 10.66 h; Tmax ([2]; human, in vivo, po, 120 mg/m2): 1.00 h; AUC0–24hr ([2]; human, in vivo, po, 180 mg/m2): 14789.00 ng·h/mL; Cmax ([2]; human, in vivo, po, 180 mg/m2): 2904.10 ng/mL; Half-life ([2]; human, in vivo, po, 180 mg/m2): 29.80 h; Tmax ([2]; human, in vivo, po, 180 mg/m2): 1.00 h; AUC0–24hr ([2]; human, in vivo, po, 240 mg/m2): 16277.00 ng·h/mL; Cmax ([2]; human, in vivo, po, 240 mg/m2): 2559.90 ng/mL; Half-life ([2]; human, in vivo, po, 240 mg/m2): 16.15 h; Tmax ([2]; human, in vivo, po, 240 mg/m2): 1.00 h; AUC0–24hr ([2]; human, in vivo, po, 320 mg/m2): 42184.00 ng·h/mL; Cmax ([2]; human, in vivo, po, 320 mg/m2): 3851.00 ng/mL; Half-life ([2]; human, in vivo, po, 320 mg/m2): 9.70 h; Tmax ([2]; human, in vivo, po, 320 mg/m2): 2.00 h; AUC0–24hr ([2]; human, in vivo, po, 550 mg/m2): 45223.33 ± 18198.49 ng·h/mL; Cmax ([2]; human, in vivo, po, 550 mg/m2): 4319.67 ± 2006.78 ng/mL; Half-life ([2]; human, in vivo, po, 550 mg/m2): 17.93 ± 4.11 h; Tmax ([2]; human, in vivo, po, 550 mg/m2): 1.67 ± 0.58 h; AUC0–24hr [2, 3]: 24816.06 ± 14612.08 ng·h/mL; Cmax [2, 3]: 2420.94 ± 1098.82 ng/mL; Half-life [2, 3]: 18.40 ± 13.04 h; Tmax [2, 3]: 6.20 ± 9.96 h
